≈ marks a conversion by molar mass, not a printed value.
What was measured:
Assay type in all cases: functional
[1] = test system: Neisseria meningitidis; test: Antimicrobial activity against Neisseria meningitidis isolates harboring penA 1 allele encoding PBP2 mutant
How it was run: (§1)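 Penicillin G MICs were determined for N. meningitidis isolates grouped by penA allele, with the PBP2 C-terminal region (amino acids 441 to 574) deduced from penA sequencing. Values are geometric mean MICs with lower and upper 95% confidence limits, calculated only for alleles represented by at least five isolates.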

[2] = test system: Neisseria meningitidis; test: Antimicrobial activity against Neisseria meningitidis isolates harboring penA 13 allele encoding PBP2 mutant; how it was run: as §1
[3] = test system: Neisseria meningitidis; test: Antimicrobial activity against Neisseria meningitidis isolates harboring penA 30 allele encoding PBP2 mutant; how it was run: as §1
[4] = test system: Neisseria meningitidis; test: Antimicrobial activity against Neisseria meningitidis isolates harboring penA 111 allele encoding PBP2 P551 mutant; how it was run: as §1
[5] = test system: Neisseria meningitidis; test: Antimicrobial activity against Neisseria meningitidis isolates harboring penA 42 allele encoding PBP2 mutant; how it was run: as §1
[6] = test system: Neisseria meningitidis; test: Antimicrobial activity against Neisseria meningitidis isolates harboring penA 5 allele encoding PBP2 mutant; how it was run: as §1
[7] = test system: Neisseria meningitidis; test: Antimicrobial activity against Neisseria meningitidis isolates harboring penA 4 allele encoding PBP2 mutant; how it was run: as §1
[8] = test system: Neisseria meningitidis; test: Antimicrobial activity against Neisseria meningitidis isolates harboring penA 7 allele encoding PBP2 mutant; how it was run: as §1
[9] = test system: Neisseria meningitidis; test: Antimicrobial activity against Neisseria meningitidis isolates harboring penA 20 allele encoding PBP2 mutant; how it was run: as §1
[10] = test system: Neisseria meningitidis; test: Antimicrobial activity against Neisseria meningitidis isolates harboring penA 22 allele encoding PBP2 mutant; how it was run: as §1
[11] = test system: Neisseria meningitidis; test: Antimicrobial activity against Neisseria meningitidis isolates harboring penA 9 allele encoding PBP2 mutant; how it was run: as §1
[12] = test system: Neisseria meningitidis; test: Antimicrobial activity against Neisseria meningitidis isolates harboring penA 12 allele encoding PBP2 mutant; how it was run: as §1
[13] = test system: Neisseria meningitidis; test: Antimicrobial activity against Neisseria meningitidis isolates harboring penA 27 allele encoding PBP2 mutant; how it was run: as §1
[14] = test system: Neisseria meningitidis; test: Antimicrobial activity against Neisseria meningitidis isolates harboring penA 15 allele encoding PBP2 mutant; how it was run: as §1
[15] = test system: Neisseria meningitidis; test: Antimicrobial activity against Neisseria meningitidis isolates harboring penA 14 allele encoding PBP2 mutant; how it was run: as §1
[16] = test system: Neisseria meningitidis; test: Antimicrobial activity against Neisseria meningitidis isolates harboring penA 25 allele encoding PBP2 mutant; how it was run: as §1
[17] = test system: Neisseria meningitidis; test: Antimicrobial activity against Neisseria meningitidis isolates harboring penA 11 allele encoding PBP2 mutant; how it was run: as §1
[18] = test system: Neisseria meningitidis; test: Antimicrobial activity against Neisseria meningitidis isolates harboring penA 81 allele encoding PBP2 mutant; how it was run: as §1
[19] = test system: Neisseria meningitidis; test: Antimicrobial activity against Neisseria meningitidis isolates harboring penA 57 allele encoding PBP2 mutant; how it was run: as §1
[20] = test system: Neisseria meningitidis; test: Antimicrobial activity against Neisseria meningitidis isolates harboring penA 83 allele encoding PBP2 mutant; how it was run: as §1
[21] = test system: Neisseria meningitidis; test: Antimicrobial activity against Neisseria meningitidis isolates harboring penA 52 allele encoding PBP2 mutant; how it was run: as §1
[22] = test system: Neisseria meningitidis; test: Antimicrobial activity against Neisseria meningitidis isolates harboring penA 29 allele encoding PBP2 mutant; how it was run: as §1
[23] = test system: Neisseria meningitidis; test: Antimicrobial activity against Neisseria meningitidis isolates harboring penA 2 allele encoding PBP2 mutant; how it was run: as §1
[24] = test system: Neisseria meningitidis; test: Antimicrobial activity against Neisseria meningitidis isolates harboring penA 33 allele encoding PBP2 mutant; how it was run: as §1
[25] = test system: Neisseria meningitidis; test: Antimicrobial activity against Neisseria meningitidis isolates harboring penA 34 allele encoding PBP2 mutant; how it was run: as §1
[26] = test system: Neisseria meningitidis; test: Antimicrobial activity against Neisseria meningitidis isolates harboring penA 17 allele encoding PBP2 mutant; how it was run: as §1
[27] = test system: Neisseria meningitidis; test: Antimicrobial activity against Neisseria meningitidis isolates harboring penA 19 allele encoding PBP2 mutant; how it was run: as §1
[28] = test system: Neisseria meningitidis; test: Antimicrobial activity against Neisseria meningitidis isolates harboring penA 3 allele encoding PBP2 mutant; how it was run: as §1
[29] = test system: Neisseria meningitidis; test: Antimicrobial activity against Neisseria meningitidis isolates harboring penA 18 allele encoding PBP2 mutant; how it was run: as §1
[30] = test system: Neisseria meningitidis; test: Antimicrobial activity against Neisseria meningitidis isolates harboring penA 16 allele encoding PBP2 mutant; how it was run: as §1
[31] = test system: Neisseria meningitidis; test: Antimicrobial activity against Neisseria meningitidis isolates harboring penA 23 allele encoding PBP2 mutant; how it was run: as §1

Work on CC1(C)S[C@@H]2[C@H](NC(=O)Cc3ccccc3)C(=O)N2[C@H]1C(=O)O [PENICILLIN G] yielded an MIC [1] of 0.008 µg/mL (≈ 0.0239 µM), an MIC [2] of 0.125 µg/mL (≈ 0.374 µM) and an MIC [3] of 0.125 µg/mL (≈ 0.374 µM). The MIC [4] was 0.094 µg/mL (≈ 0.281 µM), the MIC [5] was 0.094 µg/mL (≈ 0.281 µM) and the MIC [6] was 0.015 µg/mL (≈ 0.0449 µM). The MIC [7] was 0.032 µg/mL (≈ 0.0957 µM), the MIC [8] was 0.064 µg/mL (≈ 0.191 µM) and the MIC [9] was 0.094 µg/mL (≈ 0.281 µM). For the same compound, the MIC [10] was 0.023 µg/mL (≈ 0.0688 µM), the MIC [11] was 0.064 µg/mL (≈ 0.191 µM) and the MIC [12] was 0.064 µg/mL (≈ 0.191 µM). It also gave an MIC [13] of 0.032 µg/mL (≈ 0.0957 µM), an MIC [14] of 0.094 µg/mL (≈ 0.281 µM) and an MIC [15] of 0.064 µg/mL (≈ 0.191 µM). It also gave an MIC [16] of 0.064 µg/mL (≈ 0.191 µM), an MIC [17] of 0.094 µg/mL (≈ 0.281 µM) and an MIC [18] of 0.19 µg/mL (≈ 0.568 µM). It also gave an MIC [19] of 0.008 µg/mL (≈ 0.0239 µM), an MIC [20] of 0.023 µg/mL (≈ 0.0688 µM) and an MIC [21] of 0.064 µg/mL (≈ 0.191 µM). The MIC [22] was 0.094 µg/mL (≈ 0.281 µM), the MIC [23] was 0.015 µg/mL (≈ 0.0449 µM) and the MIC [24] was 0.125 µg/mL (≈ 0.374 µM). For the same compound, the MIC [25] was 0.032 µg/mL (≈ 0.0957 µM), the MIC [26] was 0.125 µg/mL (≈ 0.374 µM) and the MIC [27] was 0.064 µg/mL (≈ 0.191 µM). For the same compound, the MIC [28] was 0.004 µg/mL (≈ 0.012 µM), the MIC [29] was 0.094 µg/mL (≈ 0.281 µM) and the MIC [30] was 0.047 µg/mL (≈ 0.141 µM). It also gave an MIC [31] of 0.064 µg/mL (≈ 0.191 µM).
